According to article PMC5447658 (Translational Oncology, 2017):

What was measured:
HER2 = settings: cited from earlier work
HER2 (SKBR3 cells) = HER2 (SKBR3 cells) (Homo sapiens, UniProt P04626); assay: In vitro receptor competitive binding assay; settings: TP1623 0-500 nmol/L, 30 minutes at 4°C, then tracer 2 h at 4°C
Method in brief: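 SKBR3 cells at 2–4 × 10^4/well were seeded the day before. Unlabelled test compound was added at 0, 1, 5, 25, 50 and 500 nmol/L final, in triplicate, for 30 min at 4°C. 99mTc tracer (462 KBq/0.1 μg) followed for 2 h at 4°C. Cells were washed three times in ice-cold PBS, trypsin-digested and gamma-counted. Count was plotted against competitor concentration.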

Row | Sequence | affinity for HER2 (HER2) | competitive inhibition of binding of 99mTc-TP1623 to HER2 (HER2 (SKBR3 cells))
1 | YCFPDEEGACY | high affinity | –
2 | G (D) AGG-Aba-YCFPDEEGACY-NH2 [TP1623] | – | could competitively inhibit the binding
